Most compounds without a hit are left out; they make up all but 4.1% or so of the library.
RGS4 pot: potentiators or activators of RGS4; HEK293 M3R/inducible RGS4, carbachol calcium flux Fluo4; active compounds read low; B-score at 10 µM; 310,000 tested, 0.92% active;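 active = B-score of the integrated calcium signal more than 4 SD below the library mean, with starting fluorescence not abnormally high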;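 note: negative B-score means reduced calcium response which marks RGS4 activation or potentiation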
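Material: M3R-expressing HEK293 line, RGS4 induced by doxycycline | Schedule: Overnight RGS4 induction, 30 min dye load 37 °C, 20 min compound RT | Measured by: Fluo4 fluorescence kinetic imaging of calcium | Read-out: Integrated calcium ratio converted to B score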
Kir21 block: Kir2.1 (mouse) channel inhibition; P35561; HEK293-Kir2.1, FluxOR thallium flux fluorescence; active compounds read low; B-score at 10 µM; 310,000 tested, 0.85% active; AID 1672;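 active = fluorescence ratio B-score at or below minus 3 SD of library scores, with starting-brightness B-score within 2 SD, cut at about -4.2 in these data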;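 note: channel flux triggered by added potassium and thallium sulfate stimulus; B-score of peak minus minimum fluorescence over baseline after thallium stimulus; more negative B-score means stronger Kir2.1 block with less thallium influx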
MrgX1 allo act: allosterically activates human MrgX1 receptor signaling. MrgX1-HEK293, Fluo-4 calcium flux, FDSS; active compounds read high. B-score at 10 µM. 310,000 tested, 0.63% active. AID 588675;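 active = plate-corrected calcium response at least 3 library SD above typical, normal starting fluorescence, not activating the receptor alone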;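 note: compound read alongside a low EC10 to EC30 dose of BAM8-22 agonist; peak minus trough fluorescence over baseline measured at the second addition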
Target sequence (Q96LB2 whole entry, looked up): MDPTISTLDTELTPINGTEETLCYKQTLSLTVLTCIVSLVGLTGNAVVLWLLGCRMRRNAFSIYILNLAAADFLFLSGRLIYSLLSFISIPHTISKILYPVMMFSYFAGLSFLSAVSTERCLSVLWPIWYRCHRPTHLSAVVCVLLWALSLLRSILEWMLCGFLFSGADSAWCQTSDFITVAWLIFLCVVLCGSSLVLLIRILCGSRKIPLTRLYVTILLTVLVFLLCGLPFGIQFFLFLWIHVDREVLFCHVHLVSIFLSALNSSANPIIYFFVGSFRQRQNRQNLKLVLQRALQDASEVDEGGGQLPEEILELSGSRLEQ
MrgX1 ag: agonists of human MrgX1 receptor; MrgX1-HEK293 cells, Fluo-4 calcium fluorescence, agonist mode; active compounds read high; B-score at 10 µM; 310,000 tested, 0.44% active;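 active = calcium response B-score plate-corrected fluorescence ratio at least 3 library SD, with starting fluorescence B-score inside 5 SD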
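Material – MrgX1-expressing HEK293 cells · Input – 15,000 cells seeded per well · Dosing – compound as first of three additions · Times – overnight seeding, then 1 h dark dye loading · Measured by – kinetic Fluo-4 NW fluorescence of intracellular calcium · Read-out – B-scored fluorescence response ratio · Benchmarks – positive and negative control wells on each plate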
RGS4 block: human RGS4 inhibition | P49798 | HEK293 M3R/RGS4 inducible, Fluo-4 calcium flux; active compounds read high; triggered by carbachol at its EC20 | B-score at 10 µM | 310,000 tested, 0.45% active | AID 463165;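 active = B-score, a plate-corrected calcium signal, over three deviations above library mean, with baseline fluorescence within five deviations of library mean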;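 note: RGS4 expression induced by doxycycline in cells with stable M3 receptor; B-score is computed from the integrated fluorescence ratio over baseline after carbachol; higher B-score means a larger calcium signal and so more RGS4 inhibition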
Target sequence (P49798 whole entry, looked up): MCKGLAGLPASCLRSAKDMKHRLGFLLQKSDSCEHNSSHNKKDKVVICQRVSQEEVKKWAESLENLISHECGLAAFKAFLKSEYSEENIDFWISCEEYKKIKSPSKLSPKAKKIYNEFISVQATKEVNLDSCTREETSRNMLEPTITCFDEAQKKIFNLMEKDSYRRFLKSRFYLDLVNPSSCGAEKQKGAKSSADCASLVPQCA
MrgX1 antagonist: human MrgX1 receptor antagonism, primary screen | Q96LB2 | MRGX1-HEK293 calcium flux, Fluo-4, BAM8-22 antagonism; active compounds read low | B-score at 10 µM | 310,000 tested, 1.3% active;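 active = calcium-response B-score plate-corrected more than 3 library SD below zero, starting fluorescence within 5 deviations, no agonist response on first addition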;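 note: peak minus trough fluorescence over baseline after final BAM8-22 challenge near maximal dose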
RGS4 activ val: RGS4 activation, validation assay | shares compounds with RGS4 pot | HEK293 M3R/RGS4 inducible, carbachol calcium flux Fluo4 | inhibition, % at 10 µM | 1,100 tested, 89% active | AID 602282;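 active = inhibition above 3 SD of the buffer control wells, cut at about 41% in these data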;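 note: signal is the integrated peak-minus-minimum Fluo4 fluorescence over baseline ratio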
RGS4 act ctr: activity in cells without induced RGS4 expression; AID 602283; HEK293 M3R non-induced RGS4, Fluo4 calcium flux; after carbachol challenge at its EC90; inhibition, % at 10 µM; shares compounds with RGS4 pot; 1,100 tested, 82% active;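 active = inhibition exceeding 3 SD of buffer-only control wells, cut at about 26% in these data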;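 note: percent drop in integrated peak-minus-baseline over baseline Fluo4 ratio after carbachol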
MrgX1 ag reconf: reconfirmed activator of human MrgX1 receptor signaling; shares compounds with MrgX1 ag; MrgX1-HEK293, Fluo-4 calcium fluorescence, FDSS; activation, % at 10 µM; 600 tested, 78% active; AID 602412;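 active = calcium signal rise, corrected for plate position, at least 3 library SD high, with starting brightness within 5 such deviations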
MrgX1 PAM conf: reconfirmed allosteric activator of human MrgX1 receptor | shares compounds with MrgX1 allo act | MrgX1-HEK293, Fluo-4 calcium fluorescence, FDSS | activation (ratio percentage), % at 10 µM | 1,200 tested, 13% active | AID 602413;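 active = ratio at least 3 SD above the weak peptide control, stable starting fluorescence, no direct agonism earlier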;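 note: compound followed by low BAM8-22 agonist challenge near EC20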
MrgX1 ant reconf: confirmation of human MrgX1 receptor antagonists | shares compounds with MrgX1 antagonist | MrgX1-HEK293, BAM8-22 calcium flux, Fluo-4; active compounds read low | remaining BAM8-22 calcium response % of control (active compounds read low), % at 10 µM | 2,300 tested, 19% active;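 active = remaining agonist calcium response no higher than 100% minus 3 SD of agonist-only control wells, with starting fluorescence near control levels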;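 note: agonist BAM8-22 given at a near maximal EC90 to ECmax level; peak minus minimum fluorescence divided by baseline after agonist addition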
HEK293 Ca flux: counter-screen for MrgX1 antagonists: effect in parental HEK293 cells | AID 624111 | Fluo-4 calcium fluorescence, FDSS | shares compounds with MrgX1 antagonist | fluorescence ratio F(max-min)/F0 at 10 µM | 4,000 tested, 2% active;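 active = duplicate-averaged calcium fluorescence ratio at least three times the standard deviation of buffer wells, a nonspecific response in parental cells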
HEK293 Ca counter: activity in parental HEK293 cells without MrgX1 | shares compounds with MrgX1 antagonist | parental HEK293 calcium flux, Fluo-4 fluorescence ratio; active compounds read high | fluorescence ratio F(max-min)/F0 at 10 µM | 4,000 tested, 0.4% active;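 active = calcium fluorescence ratio, averaged over duplicates, at least 3 SD of the buffer-well ratio, meaning a nonspecific response in receptor-free cells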;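 note: untransfected parental HEK293 lacking MrgX1 used as counterscreen for MrgX1 allosteric activators; fluorescence change taken during the second addition on a kinetic imager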
HEK293 Ca cntr2: MrgX1 activator counter-screen hit in parental HEK293 cells; Fluo-4 calcium fluorescence (FDSS); active compounds read high; AID 624115; shares compounds with MrgX1 antagonist; fluorescence ratio F(max-min)/F0 at 10 µM; 4,000 tested, 8.7% active;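 active = calcium fluorescence ratio at least three times the spread of buffer wells, meaning a non-specific response in parental cells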
Each line names hits and unclear results; the compound was inactive in the other large screens (follow-up assays come after a bar, where shown).

CC(C)CCc1noc(CN(C)CCC2CCOCC2)n1	none
COc1ccc(Oc2nc(-c3ccccc3)ncc2C(=O)O)cc1	none
CCCOc1ccc(C(=O)NC(=S)NNC(=O)c2c(-c3ccccc3)noc2C)cc1	RGS4 pot -11, MrgX1 ag 105 | RGS4 activ val 92 | RGS4 act ctr 82 | MrgX1 ag reconf 690% | HEK293 Ca flux inactive | HEK293 Ca counter inactive | HEK293 Ca cntr2 115
O=C(CSc1nc2ccccc2c2c1CCCC2)N1CCOCC1	RGS4 pot -9.3, MrgX1 allo act 19 | RGS4 activ val 92 | RGS4 act ctr 92 | MrgX1 PAM conf inactive | HEK293 Ca flux inactive | HEK293 Ca counter inactive | HEK293 Ca cntr2 inactive
CCCc1ccc(Oc2cn[nH]c2-c2ccc(O)c(C)c2O)cc1	RGS4 pot -9.1, MrgX1 antagonist -6.8 | RGS4 activ val 93 | RGS4 act ctr 94 | MrgX1 ant reconf inactive | HEK293 Ca flux inactive | HEK293 Ca counter inactive | HEK293 Ca cntr2 inactive
OCCCNc1ncnc2oc(-c3ccccc3)c(-c3ccccc3)c12	RGS4 pot -8.4, MrgX1 antagonist -5 | RGS4 activ val inactive | RGS4 act ctr inactive | MrgX1 ant reconf inactive | HEK293 Ca flux inactive | HEK293 Ca counter inactive | HEK293 Ca cntr2 inactive
COc1ccc(Br)cc1/C=N/NC(=O)CNC(=O)c1cccnc1	none
CCCC(=O)NC1=C(C#N)C2(CCCC2)Cc2ccccc21	none
COc1ccc(CC(=O)Nc2cccc(-c3nnc(-c4cccc(C)c4)o3)c2)cc1OC	RGS4 pot -9.9, MrgX1 antagonist -12 | RGS4 activ val 94 | RGS4 act ctr 94 | MrgX1 ant reconf 5.5% | HEK293 Ca flux inactive | HEK293 Ca counter inactive | HEK293 Ca cntr2 inactive
CCOC(=O)N1CCN(c2nc(C)c3c(n2)CCCC3=O)CC1	none
COc1ccc(CNCc2ccco2)cc1OCc1ccccc1	none
Cc1cccc(NC(=O)CCC(=O)c2cccs2)n1	none
COc1cccc(NC(=O)Nc2nc(-c3ccc(OC)c(OC)c3)cs2)c1	RGS4 pot -8.1, MrgX1 antagonist -7 | RGS4 activ val 92 | RGS4 act ctr 85 | MrgX1 ant reconf 22% | HEK293 Ca flux inactive | HEK293 Ca counter inactive | HEK293 Ca cntr2 inactive

Source: PubChem BioAssay
